Tested on: Fibroblast
Experiment: Multiplex assay against human fibroblast
Assay type: toxicity, cell-based
Procedure, shortened: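 On a CQ1 microscope at 37°C and 5% CO2, live cells were imaged after compound addition. They had been stained at seeding with Hoechst33342, BioTracker Green Microtubule Cytoskeleton Dye, MitoTracker Red and Annexin V Alexa Fluor 680. CellPathfinder machine-learning gating assigned cells to Hoechst high-intensity objects or normal cells, normal cells to healthy, pyknosed or fragmented nuclei, and pyknosed cells to mitotic or apoptotic. Tubulin, mitochondrial-mass and membrane-permeability phenotypes are per cents of healthy-nucleus cells.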

[1] = 12 h, 1 µM, compound concentration 1 uM, replicate 1
[2] = 12 h, 1 µM, compound concentration 1 uM, replicate 2
[3] = 12 h, 10 µM, compound concentration 10 uM, replicate 1
[4] = 12 h, 10 µM, compound concentration 10 uM, replicate 2
[5] = 24 h, 1 µM, compound concentration 1 uM, replicate 1
[6] = 24 h, 1 µM, compound concentration 1 uM, replicate 2
[7] = 24 h, 10 µM, compound concentration 10 uM, replicate 1
[8] = 24 h, 10 µM, compound concentration 10 uM, replicate 2
[9] = 48 h, 1 µM, compound concentration 1 uM, replicate 1
[10] = 48 h, 1 µM, compound concentration 1 uM, replicate 2
[11] = 48 h, 10 µM, compound concentration 10 uM, replicate 1
[12] = 48 h, 10 µM, compound concentration 10 uM, replicate 2

## CC(=O)Nc1cccc2c1c(Sc1ccc(Cl)cc1)c(C)n2CC(=O)O [AZD1981]
[1]
  Population Apoptotic (%): 27%
  Population Fragmented Nuclei (%): 18%
  Population Healthy Nuclei (%): 61%
  Population Hoechst High Intensity Objects (%): 1%
  Population Membrane Permeable-Phenotype (%): 2%
  Population Mitochondria Different-Phenotype (%): 9%
  Population Mitotic Cells (%): 72%
  Population Normal (%): 98%
  Population Pyknosed Nuclei (%): 19%
  Population Tubulin-Different-Phenotype (%): 33%
  Total Cell Count: 173
[2]
  Population Apoptotic (%): 37%
  Population Fragmented Nuclei (%): 31%
  Population Healthy Nuclei (%): 47%
  Population Hoechst High Intensity Objects (%): 3%
  Population Membrane Permeable-Phenotype (%): 14%
  Population Mitochondria Different-Phenotype (%): 7%
  Population Mitotic Cells (%): 62%
  Population Normal (%): 96%
  Population Pyknosed Nuclei (%): 21%
  Population Tubulin-Different-Phenotype (%): 55%
  Total Cell Count: 118
[3]
  Population Apoptotic (%): 40%
  Population Fragmented Nuclei (%): 16%
  Population Healthy Nuclei (%): 64%
  Population Hoechst High Intensity Objects (%): 3%
  Population Membrane Permeable-Phenotype (%): 2%
  Population Mitochondria Different-Phenotype (%): 3%
  Population Mitotic Cells (%): 60%
  Population Normal (%): 96%
  Population Pyknosed Nuclei (%): 19%
  Population Tubulin-Different-Phenotype (%): 24%
  Total Cell Count: 133
[4]
  Population Apoptotic (%): 33%
  Population Fragmented Nuclei (%): 35%
  Population Healthy Nuclei (%): 42%
  Population Hoechst High Intensity Objects (%): 4%
  Population Membrane Permeable-Phenotype (%): 8%
  Population Mitochondria Different-Phenotype (%): 0%
  Population Mitotic Cells (%): 66%
  Population Normal (%): 95%
  Population Pyknosed Nuclei (%): 22%
  Population Tubulin-Different-Phenotype (%): 35%
  Total Cell Count: 112
[5]
  Population Apoptotic (%): 53%
  Population Fragmented Nuclei (%): 19%
  Population Healthy Nuclei (%): 63%
  Population Hoechst High Intensity Objects (%): 6%
  Population Membrane Permeable-Phenotype (%): 2%
  Population Mitochondria Different-Phenotype (%): 2%
  Population Mitotic Cells (%): 46%
  Population Normal (%): 93%
  Population Pyknosed Nuclei (%): 16%
  Population Tubulin-Different-Phenotype (%): 28%
  Total Cell Count: 168
[6]
  Population Apoptotic (%): 36%
  Population Fragmented Nuclei (%): 30%
  Population Healthy Nuclei (%): 53%
  Population Hoechst High Intensity Objects (%): 3%
  Population Membrane Permeable-Phenotype (%): 7%
  Population Mitochondria Different-Phenotype (%): 7%
  Population Mitotic Cells (%): 63%
  Population Normal (%): 96%
  Population Pyknosed Nuclei (%): 15%
  Population Tubulin-Different-Phenotype (%): 53%
  Total Cell Count: 128
[7]
  Population Apoptotic (%): 41%
  Population Fragmented Nuclei (%): 13%
  Population Healthy Nuclei (%): 68%
  Population Hoechst High Intensity Objects (%): 4%
  Population Membrane Permeable-Phenotype (%): 2%
  Population Mitochondria Different-Phenotype (%): 5%
  Population Mitotic Cells (%): 58%
  Population Normal (%): 95%
  Population Pyknosed Nuclei (%): 18%
  Population Tubulin-Different-Phenotype (%): 17%
  Total Cell Count: 135
[8]
  Population Apoptotic (%): 55%
  Population Fragmented Nuclei (%): 36%
  Population Healthy Nuclei (%): 43%
  Population Hoechst High Intensity Objects (%): 6%
  Population Membrane Permeable-Phenotype (%): 14%
  Population Mitochondria Different-Phenotype (%): 0%
  Population Mitotic Cells (%): 45%
  Population Normal (%): 93%
  Population Pyknosed Nuclei (%): 20%
  Population Tubulin-Different-Phenotype (%): 40%
  Total Cell Count: 104
[9]
  Population Apoptotic (%): 54%
  Population Fragmented Nuclei (%): 23%
  Population Healthy Nuclei (%): 61%
  Population Hoechst High Intensity Objects (%): 6%
  Population Membrane Permeable-Phenotype (%): 1%
  Population Mitochondria Different-Phenotype (%): 6%
  Population Mitotic Cells (%): 45%
  Population Normal (%): 93%
  Population Pyknosed Nuclei (%): 15%
  Population Tubulin-Different-Phenotype (%): 33%
  Total Cell Count: 171
[10]
  Population Apoptotic (%): 57%
  Population Fragmented Nuclei (%): 34%
  Population Healthy Nuclei (%): 54%
  Population Hoechst High Intensity Objects (%): 3%
  Population Membrane Permeable-Phenotype (%): 8%
  Population Mitochondria Different-Phenotype (%): 2%
  Population Mitotic Cells (%): 42%
  Population Normal (%): 96%
  Population Pyknosed Nuclei (%): 11%
  Population Tubulin-Different-Phenotype (%): 52%
  Total Cell Count: 129
[11]
  Population Apoptotic (%): 64%
  Population Fragmented Nuclei (%): 21%
  Population Healthy Nuclei (%): 64%
  Population Hoechst High Intensity Objects (%): 4%
  Population Membrane Permeable-Phenotype (%): 0%
  Population Mitochondria Different-Phenotype (%): 2%
  Population Mitotic Cells (%): 35%
  Population Normal (%): 95%
  Population Pyknosed Nuclei (%): 13%
  Population Tubulin-Different-Phenotype (%): 25%
  Total Cell Count: 134
[12]
  Population Apoptotic (%): 40%
  Population Fragmented Nuclei (%): 43%
  Population Healthy Nuclei (%): 42%
  Population Membrane Permeable-Phenotype (%): 11%
  Population Mitochondria Different-Phenotype (%): 0%
  Population Mitotic Cells (%): 60%
  Population Pyknosed Nuclei (%): 15%
  Population Tubulin-Different-Phenotype (%): 54%
  Total Cell Count: 105
